A word on the IC50: it is the midpoint of a concentration-inhibition curve.

The structures appear in SMILES notation.

One assay deals with HL-60. Nature of the assay: Cytotoxicity against human HL60 cells after 3 days by SRB assay. To be noted: HL-60, 72 h. The assay is classed as functional, cell-based. A general note: In SRB staining, fixed cells bind dye roughly in proportion to their protein.
The subject of a further assay is SNU-638. Nature of the assay: Cytotoxicity against human SNU638 cells after 3 days by SRB assay. The assay is classed as functional, cell-based. The settings on record: SNU-638, 72 h.
Another assay concerns SK-MEL-2. The experiment in a line: Cytotoxicity against human SK-MEL-2 cells after 3 days by SRB assay. Format: functional, cell-based. The settings on record: SK-MEL-2, 72 h.
In assay [1] the target is DNA topoisomerase 2-alpha (Homo sapiens, UniProt P11388). The experiment in a line: Inhibition of human recombinant topoisomerase 2 by decatenation assay. Summed up: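 One unit of human recombinant topo II (the amount that fully decatenates 200 ng kDNA) with 200 ng kinetoplast DNA in 50 mM Tris-HCl pH 8, 120 mM KCl, 10 mM MgCl2, 0.5 mM ATP, 0.5 mM DTT, 30 µg/mL BSA. Drug stocks in DMSO. 10 min at 37 °C, stopped with sarkosyl loading dye. Decatenation read on 1% agarose gel in TBE.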
Sequence of DNA topoisomerase 2-alpha (P11388 whole entry): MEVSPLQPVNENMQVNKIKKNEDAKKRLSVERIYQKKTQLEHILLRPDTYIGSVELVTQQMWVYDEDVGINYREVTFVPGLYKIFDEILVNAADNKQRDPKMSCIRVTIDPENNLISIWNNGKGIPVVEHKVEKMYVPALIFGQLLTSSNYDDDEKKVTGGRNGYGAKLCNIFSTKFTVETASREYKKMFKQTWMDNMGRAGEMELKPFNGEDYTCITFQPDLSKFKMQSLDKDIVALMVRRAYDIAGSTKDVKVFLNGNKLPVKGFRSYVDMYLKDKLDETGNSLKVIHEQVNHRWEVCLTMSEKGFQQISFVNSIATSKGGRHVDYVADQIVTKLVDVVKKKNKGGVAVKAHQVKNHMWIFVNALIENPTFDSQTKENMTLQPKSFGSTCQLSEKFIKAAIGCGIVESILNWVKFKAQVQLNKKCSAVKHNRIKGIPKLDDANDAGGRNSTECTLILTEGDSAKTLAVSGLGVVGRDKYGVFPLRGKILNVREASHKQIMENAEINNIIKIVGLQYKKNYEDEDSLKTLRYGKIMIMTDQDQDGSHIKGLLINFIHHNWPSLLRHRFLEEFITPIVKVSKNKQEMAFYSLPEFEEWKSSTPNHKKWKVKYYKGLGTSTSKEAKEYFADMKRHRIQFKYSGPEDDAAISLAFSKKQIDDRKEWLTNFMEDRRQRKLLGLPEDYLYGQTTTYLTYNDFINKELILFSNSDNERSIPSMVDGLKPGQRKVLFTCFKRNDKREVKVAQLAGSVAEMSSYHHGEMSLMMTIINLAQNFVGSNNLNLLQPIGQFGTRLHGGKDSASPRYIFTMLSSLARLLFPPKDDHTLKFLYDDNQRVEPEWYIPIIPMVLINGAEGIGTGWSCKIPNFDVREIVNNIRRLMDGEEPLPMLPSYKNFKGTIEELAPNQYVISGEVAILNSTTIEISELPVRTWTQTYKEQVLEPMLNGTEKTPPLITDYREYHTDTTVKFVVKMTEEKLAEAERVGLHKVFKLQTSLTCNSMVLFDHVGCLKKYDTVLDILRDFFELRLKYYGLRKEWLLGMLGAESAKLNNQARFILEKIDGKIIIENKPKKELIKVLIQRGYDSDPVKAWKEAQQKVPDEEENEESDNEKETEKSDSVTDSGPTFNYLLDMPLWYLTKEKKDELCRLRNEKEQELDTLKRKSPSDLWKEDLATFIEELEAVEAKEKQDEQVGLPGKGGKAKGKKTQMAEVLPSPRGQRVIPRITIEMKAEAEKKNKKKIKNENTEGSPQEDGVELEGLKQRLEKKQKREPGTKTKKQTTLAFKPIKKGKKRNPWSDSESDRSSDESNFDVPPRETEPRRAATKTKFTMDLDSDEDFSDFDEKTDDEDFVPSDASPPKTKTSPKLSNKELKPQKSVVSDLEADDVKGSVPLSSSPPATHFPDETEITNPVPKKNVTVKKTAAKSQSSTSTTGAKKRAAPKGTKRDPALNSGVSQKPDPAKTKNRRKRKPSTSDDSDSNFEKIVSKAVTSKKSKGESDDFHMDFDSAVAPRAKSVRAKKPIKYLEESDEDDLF

The test system of another assay is HT-1080. Nature of the assay: Cytotoxicity against human HT1080 cells after 3 days by SRB assay. The assay is classed as functional, cell-based. To be noted: HT-1080, 72 h.
The test system of another assay is XF498. The experiment in a line: Cytotoxicity against human XF498 cells after 3 days by SRB assay. To be noted: XF498, 72 h. The assay is classed as functional, cell-based.
In a further assay the test system is HCT-15. Nature of the assay: Cytotoxicity against human HCT15 cells after 3 days by SRB assay. To be noted: HCT-15, 72 h. The assay is classed as functional, cell-based.
Another assay relates to A549. The experiment in a line: Cytotoxicity against human A549 cells after 3 days by SRB assay. The settings on record: A549, 72 h. Format: functional, cell-based.
The test system of the next assay is SK-OV-3. Nature of the assay: Cytotoxicity against human SKOV3 cells after 3 days by SRB assay. The settings on record: SK-OV-3, 72 h. Format: functional, cell-based.

Take `CCCn1nnc2c1C(=O)c1cnncc1C2=O`: the IC50 amounted to 83 nM with HL-60; 212 nM in the assay on SNU-638; 20 nM in the assay on SK-MEL-2; 49000 nM in [1]; 75 nM with HT-1080; 85 nM in the assay with XF498. The half-inhibitory concentration (IC50) in the assay on HCT-15 turned out to be 176 nM; with A549, 26 nM; in the assay with SK-OV-3, 14 nM.
For the molecule `COc1ccc(Cn2nnc3c2C(=O)c2cnncc2C3=O)cc1`, the IC50 in the assay on HL-60 is 130 nM; with SNU-638 it was 257 nM; in the assay on SK-MEL-2, 41 nM; in [1], 28600 nM; in the assay on HT-1080, 330 nM; in the assay on XF498, 118 nM. In addition, the values for the half-maximal inhibitory concentration (IC50) in the assay on HCT-15, with A549 and in the assay with SK-OV-3 were 59 nM, 54 nM and 12 nM, respectively.
For the molecule `Cn1nnc2c1C(=O)c1cnncc1C2=O`, the half-maximal inhibitory concentration (IC50) in the assay on HL-60 came to 82 nM; in the assay on SNU-638 it was 241 nM; with SK-MEL-2 it was 8 nM; in assay [1], 39000 nM; with HT-1080, 73 nM; in the assay on XF498, 35 nM. In addition, the IC50 came out at 103 nM with HCT-15, 4 nM in the assay on A549 and 3 nM in the assay with SK-OV-3.
Turning to `Cn1nc2c(n1)C(=O)c1cnncc1C2=O`, the IC50 in the assay with HL-60 came to 124 nM; in the assay on SNU-638 it was 54 nM; in the assay with SK-MEL-2, 2 nM; in assay [1] it was 55600 nM; with HT-1080, 7.8 nM; with XF498 it was 4 nM. For the same molecule, the IC50 in the assay on HCT-15 turned out to be 20 nM; in the assay on A549, 2 nM; with SK-OV-3 it was 0.4 nM.
As to `O=C1c2cnncc2C(=O)c2[nH]nnc21`, the half-maximal inhibitory concentration (IC50) in the assay with HL-60 is over 5000 nM; in the assay with SNU-638, over 5000 nM; with SK-MEL-2, over 10000 nM; in assay [1], 52800 nM; in the assay with HT-1080, over 5000 nM; in the assay on XF498, over 10000 nM. Also, the half-maximal inhibitory concentration (IC50) in the assay on HCT-15 is over 10000 nM; in the assay on A549 it was 9020 nM; with SK-OV-3, 7640 nM.
Take `CCCCn1nc2c(n1)C(=O)c1cnncc1C2=O`: the IC50 in the assay on HL-60 worked out at 151 nM; in the assay on SNU-638, 50 nM; in the assay with SK-MEL-2 it was 15 nM; in [1] it was 64800 nM; with HT-1080 it was 30 nM; in the assay with XF498, 19 nM. In addition, the IC50 in the assay with HCT-15 was 18 nM; in the assay on A549, 18 nM; with SK-OV-3, 17 nM.
Take `CC(C)n1nnc2c1C(=O)c1cnncc1C2=O`: the 50% inhibitory concentration (IC50) amounted to 50 nM with HL-60; 57 nM in the assay with SNU-638; 16 nM with SK-MEL-2; 33300 nM in assay [1]; 114 nM in the assay on HT-1080; 49 nM with XF498. Further, the half-maximal inhibitory concentration (IC50) with HCT-15 was found to be 33 nM; in the assay with A549, 32 nM; in the assay on SK-OV-3, 49 nM.
Regarding `CCCCn1nnc2c1C(=O)c1cnncc1C2=O`, the 50% inhibitory concentration (IC50) came to 89 nM with HL-60; 155 nM in the assay on SNU-638; 23 nM in the assay on SK-MEL-2; 43200 nM in assay [1]; 99 nM in the assay with HT-1080; 181 nM in the assay on XF498. Besides, the 50% inhibitory concentration (IC50) stood at 177 nM with HCT-15, 81 nM in the assay with A549 and 21 nM with SK-OV-3.
On to `CC(C)Cn1nc2c(n1)C(=O)c1cnncc1C2=O`, for which the IC50 with HL-60 came out at 38 nM; in the assay on SNU-638, 14 nM; in the assay on SK-MEL-2, 15 nM; in assay [1] it was 19400 nM; in the assay with HT-1080, 85 nM; in the assay on XF498, 19 nM. In addition, the 50% inhibitory concentration (IC50) was 29 nM with HCT-15, 19 nM with A549 and 43 nM in the assay with SK-OV-3.
Consider `CCCn1nc2c(n1)C(=O)c1cnncc1C2=O`, for which the 50% inhibitory concentration (IC50) in the assay on HL-60 amounted to 157 nM; with SNU-638, 43 nM; in the assay with SK-MEL-2, 9 nM; in [1] it was 44400 nM; in the assay on HT-1080, 33 nM; with XF498, 18 nM. Also, the IC50 with HCT-15 amounted to 18 nM; in the assay on A549 it was 19 nM; with SK-OV-3 it was 9 nM.
For the molecule `CC(C)Cn1nnc2c1C(=O)c1cnncc1C2=O`, the half-inhibitory concentration (IC50) in the assay with HL-60 turned out to be 75 nM; in the assay on SNU-638 it was 69 nM; in the assay with SK-MEL-2, 66 nM; in [1] it was 29800 nM; in the assay with HT-1080, 77 nM; in the assay on XF498, 140 nM. Also, the IC50 with HCT-15 worked out at 110 nM; with A549, 110 nM; in the assay with SK-OV-3, 190 nM.
`CC(C)n1nc2c(n1)C(=O)c1cnncc1C2=O`: the IC50 in the assay on HL-60 turned out to be 18 nM; in the assay with SNU-638, 11 nM; in the assay with SK-MEL-2, 7 nM; in [1] it was 54500 nM; with HT-1080 it was 55 nM; with XF498 it was 14 nM. Besides, the IC50 in the assay with HCT-15 came to 14 nM; in the assay on A549, 9 nM; in the assay on SK-OV-3 it was 31 nM.
In the case of `CCn1nc2c(n1)C(=O)c1cnncc1C2=O`, the concentration for half-maximal inhibition (IC50) in the assay with HL-60 was determined as 90 nM; in the assay with SNU-638 it was 46 nM; with SK-MEL-2, 4 nM; in assay [1], 61500 nM; with HT-1080, 204 nM; in the assay on XF498 it was 17 nM. Besides, the IC50 with HCT-15 amounted to 18 nM; in the assay on A549 it was 18 nM; in the assay with SK-OV-3, 3 nM.
As for `CCn1nnc2c1C(=O)c1cnncc1C2=O`, the half-maximal inhibitory concentration (IC50) in the assay with HL-60 worked out at 56 nM; in the assay with SNU-638 it was 126 nM; in the assay on SK-MEL-2, 8 nM; in [1], 55600 nM; with HT-1080, 68 nM; with XF498 it was 34 nM. Further, the 50% inhibitory concentration (IC50) in the assay with HCT-15 turned out to be 39 nM; with A549, 6 nM; in the assay on SK-OV-3, 3 nM.
As to `COc1cccc2c1C(=O)c1c(O)c3c(c(O)c1C2=O)C[C@@](O)(C(=O)CO)C[C@@H]3O[C@H]1C[C@H](N)[C@H](O)[C@H](C)O1` [DOXORUBICIN], the IC50 with HL-60 turned out to be 44 nM; in the assay on SNU-638 it was 52 nM; with SK-MEL-2, 19 nM; with HT-1080 it was 22 nM; with XF498, 44 nM; with HCT-15, 251 nM. Half-maximal inhibition in the assay with SK-OV-3 (IC50) was put at 41 nM.
With `COc1cc([C@@H]2c3cc4c(cc3[C@@H](O[C@@H]3O[C@@H]5CO[C@@H](C)O[C@H]5[C@H](O)[C@H]3O)[C@H]3COC(=O)[C@H]23)OCO4)cc(OC)c1O` [ETOPOSIDE], the IC50 in the assay on HL-60 turned out to be 370 nM; in the assay on SNU-638 it was 230 nM; in the assay with SK-MEL-2 it was 5720 nM; with HT-1080, 250 nM; with XF498 it was 3480 nM; with HCT-15, 2800 nM. Further, the IC50 worked out at 1160 nM with A549 and 4280 nM with SK-OV-3.

The record behind these values is ChEMBL document CHEMBL1144716, “Synthesis of 1-/2-substituted-[1,2,3]triazolo[4,5-g]phthalazine-4,9-diones and evaluation of their cytotoxicity and topoisomerase II inhibition” (Bioorg Med Chem, 2008).
